Legend:
[1] = melting temperature; fluorescence melt of hairpins on a sequencing array, two-state fit, raised by 9.35 °C to match UV melts; settings: sodium 0.088 M
Method in brief: (§1)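 Folding enthalpy and melting temperature come from bootstrapped two-state fits to Cy3 fluorescence of library hairpins carrying annealed Cy3 and quencher oligos on a sequenced MiSeq flow cell. Imaging was done in 50 mM Na-HEPES pH 8.0, 25 mM NaCl, stepping by 2.5 °C up to 60 °C, and signals were normalised to pre-quench Cy3 and to control constructs. Results of four replicates were combined by inverse variance, and fitted temperatures were raised by 9.35 °C to match UV melts.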

[2] = folding enthalpy; higher = less favourable; fluorescence melt of hairpins on a sequencing array, two-state fit; settings: sodium 0.088 M
Method in brief: as §1

| Sequence | Tm [1] | folding enthalpy [2] |
| --- | --- | --- |
| GGCAATGGAAACGTTGTC (.(((.(....).))).) | 35.8 °C | -25.9 kcal/mol |
| GCACTCACGAAAGTGTGC (((..(((....)))))) | 48.7 °C | -23 kcal/mol |
| GCCTCTGAAAAGAGGC ((((((....)))))) | 68.9 °C | -37.8 kcal/mol |
| GATCGTCTAGACGATC ((((((....)))))) | 59.7 °C | -37.2 kcal/mol |
| GTGCTGGGAAACCAACAC (((.(((....))).))) | 44 °C | -36.9 kcal/mol |
| GCATTCTCGAAAGAGTGC (((..(((....)))))) | 40.9 °C | -24.3 kcal/mol |
| GCGGTCGAAAGACTCGC ((((((....))).))) | 54.6 °C | -29 kcal/mol |
| GGGAAGACGAAAGTCCCC (((..(((....)))))) | 45.3 °C | -19.1 kcal/mol |
| GTTCTCGGAAACGAGAAC (((((((....))))))) | 65.7 °C | -34.5 kcal/mol |
| GATCGTTGGACGATC ((((((...)))))) | 54.8 °C | -35.1 kcal/mol |
| GATCATGGAGATGATC ((((((....)))))) | 49.7 °C | -37.5 kcal/mol |
| GATCCAAGAGTGGATC ((((((....)))))) | 46 °C | -28.6 kcal/mol |
| GATCAGATCGCTGATC ((((((....)))))) | 48.9 °C | -28.2 kcal/mol |
| GCTCCAGGAAACTGGGGC ((.((((....)))).)) | 57.6 °C | -39.6 kcal/mol |
| GCTTCGCGAAAGCCAGGC ((.(.((....)).).)) | 30.3 °C | -9.39 kcal/mol |
| GATCTTTTGAAGATC ((((((...)))))) | 43.6 °C | -27.8 kcal/mol |
| GGAGTCGAAAGACTTTCC ((((((....)))..))) | 34 °C | -11.1 kcal/mol |
| GCGGTACCCGC ((((...)))) | 63.3 °C | -18.7 kcal/mol |
| GCATAGGGAAACCTATGC (((((((....))))))) | 61.7 °C | -44.2 kcal/mol |
| GCCGGGCGAAAGCAGGGC (((..((....))..))) | 62.2 °C | -29 kcal/mol |
| GATCACTTCCGTGATC ((((((....)))))) | 56.5 °C | -35.8 kcal/mol |
| GAGACGGGAAACCGTCTC (((((((....))))))) | 69 °C | -28 kcal/mol |
| GATTCCGAAAGGACATC ((((((....))).))) | 39.2 °C | -21.4 kcal/mol |
| GTTGGTGGAAACACTGAC ((..(((....)))..)) | 34.8 °C | -15.9 kcal/mol |

| Sequence | Tm [1] | folding enthalpy [2] |
| --- | --- | --- |
| GGGTGAGGAAACTTGCCC (((..((....))..))) | 43.5 °C | -22.9 kcal/mol |
| TGTTTGAAAAAACA (((((....))))) | 29.3 °C | -8.4 kcal/mol |
| GAATGGCGAAAGCCCTTC (((.(((....))).))) | 38.4 °C | -20 kcal/mol |
| GCGGCCTCCGC ((((...)))) | 61.8 °C | -17.7 kcal/mol |
| GGGAGCGAAAGCTCGCCC ((((((....)))..))) | 52.7 °C | -11.6 kcal/mol |
| CGAGCGGAAACGCTCTCG ((((((....)))..))) | 40.5 °C | -8.45 kcal/mol |
| GCACTCGAAAGAGACTGC ((((((....)))..))) | 34.6 °C | -17 kcal/mol |
| GTGGCAGGAAACTGTCAC (((.(((....))).))) | 54.3 °C | -41 kcal/mol |
| GTGTACGAAAGTAACAC ((((((....))).))) | 49.5 °C | -30 kcal/mol |
| GATCTTCGTTAAGATC ((((((....)))))) | 43 °C | -32.2 kcal/mol |
| GCGAGAGATCGC ((((....)))) | 50.3 °C | -17.5 kcal/mol |
| GGCTCGCGAAAGCGGCC (((.(((....)))))) | 66.5 °C | -19.2 kcal/mol |
| GGCCACCGAAAGGTCGCC (((.(((....))).))) | 53.3 °C | -49.2 kcal/mol |
| GCATTACGAAAGTATTGC (((.(((....))).))) | 48.9 °C | -29.3 kcal/mol |
| GTCGGCGAAAGCCGTGAC ((((((....)))..))) | 41.1 °C | -8.14 kcal/mol |
| GGTATCGGAAACAATACC (((((.(....).))))) | 31.6 °C | -34.9 kcal/mol |
| GCAGAGCGAAAGCACGGC ((.(.((....)).).)) | 55.1 °C | -20.9 kcal/mol |
| GATCGCCCAGGCGATC ((((((....)))))) | 68.2 °C | -25.1 kcal/mol |
| GGGTCCCCGAAAGGGCCC (((..(((....)))))) | 56 °C | -23.1 kcal/mol |
| GATCAAAGGATTGATC ((((((....)))))) | 40.9 °C | -19.1 kcal/mol |
| GAGCTCGGAAACGGGCTC ((((.((....)).)))) | 60.7 °C | -44.2 kcal/mol |
| GAAGACGAAAGTCTCTTC ((((((....)))..))) | 51.6 °C | -23.9 kcal/mol |
| GCGTACACACGC ((((....)))) | 51.4 °C | -23.9 kcal/mol |
| GATCGAGGTTCGATC ((((((...)))))) | 51.6 °C | -38.6 kcal/mol |

| Sequence | Tm [1] | folding enthalpy [2] |
| --- | --- | --- |
| GTCTGCGGAAACACAGAC (((((.(....).))))) | 46.7 °C | -44.1 kcal/mol |
| GCGTTACCACGC ((((....)))) | 52.8 °C | -24.2 kcal/mol |
| GGTTCCGAAAGGAAACC ((((((....))).))) | 53.7 °C | -25.9 kcal/mol |
| GTCGCGGGAAACCGTGAC (((.(((....))).))) | 59.8 °C | -35.2 kcal/mol |
| TCCCAGAAATGGGA (((((....))))) | 43.8 °C | -15.9 kcal/mol |
| GATCGTAGTACGATC ((((((...)))))) | 54.7 °C | -29.6 kcal/mol |
| GATCTTGATGAAGATC ((((((....)))))) | 44.1 °C | -23.4 kcal/mol |
| GTTAGCGGAAACACTAAC (((((.(....).))))) | 36.6 °C | -30.3 kcal/mol |
| GTCCTTGGAAACAAGAAC ((.((((....)))).)) | 30.5 °C | -14.2 kcal/mol |
| GAGAGGGGAAACTCTCTC (((((.(....).))))) | 49.4 °C | -26.2 kcal/mol |
| TCGTAGAAATACGA (((((....))))) | 41.3 °C | -11.6 kcal/mol |
| GGCACAGGAAACCATGCC ((((..(....)..)))) | 36.1 °C | -16.3 kcal/mol |
| GCGTGCGCGAAAGCGCGC (((..(((....)))))) | 65.1 °C | -6.87 kcal/mol |
| GACGATGGAAACGTCGTC (((((.(....).))))) | 54.5 °C | -35.1 kcal/mol |
| GTGAGGGGAAACCCTCGC (.(((((....))))).) | 53.5 °C | -34 kcal/mol |
| GATCTACGGTTAGATC ((((((....)))))) | 37.8 °C | -30.3 kcal/mol |
| GGCCTAGGAAACCAGGCC (((((.(....).))))) | 53.9 °C | -49.6 kcal/mol |
| GCCACACGAAAGTGGGC (((.(((....)))))) | 60.4 °C | -24.6 kcal/mol |
| GCTAGCGAAAGCTTGAGC ((((((....)))..))) | 41.2 °C | -13.5 kcal/mol |
| GGGGACGAAAGTCCACCC ((((((....)))..))) | 55.2 °C | -11.2 kcal/mol |
| CGTTCCGGAAACGGACG (((.(((....)))))) | 49.9 °C | -30.8 kcal/mol |
| GGGCCCCGAAAGGGTCCC (((.(((....))).))) | 65.2 °C | -27.4 kcal/mol |
| GATCATGAAGATGATC ((((((....)))))) | 50.3 °C | -34.9 kcal/mol |
| GGCCGCCGAAAGGCGCC (((.(((....)))))) | 68.2 °C | -12.8 kcal/mol |

| Sequence | Tm [1] | folding enthalpy [2] |
| --- | --- | --- |
| GGTGTAGGAAACTATGCC ((..(((....)))..)) | 35.7 °C | -32.3 kcal/mol |
| GCACTGGAAACAGTGC ((((((....)))))) | 65.2 °C | -38.3 kcal/mol |
| GGTAGCGAAAGCTTACC ((((((....))).))) | 51.6 °C | -20.9 kcal/mol |
| GGCTAACGAAAGTTCGCC (((.(((....))).))) | 52.9 °C | -44.2 kcal/mol |
| GCACTGCGAAAGCTGCGC ((.(.((....)).).)) | 57.1 °C | -22.5 kcal/mol |
| GAAGAAGGAAACTCCTTC ((((.((....)).)))) | 30.7 °C | -19.2 kcal/mol |
| GATCCTTGGTAGGATC ((((((....)))))) | 51.1 °C | -31.6 kcal/mol |
| GGAAGCGAAAGCTTTTCC ((((((....)))..))) | 33.4 °C | -12.2 kcal/mol |
| GGGACTGGAAACGGTCTC (.(((.(....).))).) | 37.4 °C | -23.1 kcal/mol |
| GGAATGCGAAAGCAATCC (((.(((....))).))) | 50.9 °C | -25.6 kcal/mol |
| GCTGACGAAAGTCCAGC ((((((....))).))) | 54.5 °C | -24.7 kcal/mol |
| GCTTGCGCGAAAGCGAGC (((..(((....)))))) | 56.2 °C | -13.3 kcal/mol |
| GATCGACTTTCGATC ((((((...)))))) | 51.7 °C | -22.2 kcal/mol |
| GGAGTGCGAAAGCATCC (((.(((....)))))) | 48.2 °C | -17.1 kcal/mol |
| GATCTTAGTCAAGATC ((((((....)))))) | 42.2 °C | -31.4 kcal/mol |
| GCCATACGAAAGTAAGGC (((.(((....))).))) | 52.6 °C | -35.1 kcal/mol |
| GCCCTCGGAAACGAGGAC (.(((((....))))).) | 50.3 °C | -13.4 kcal/mol |
| CGGAAGAAATTCCG (((((....))))) | 46.4 °C | -25.1 kcal/mol |
| GATCCATATCTGGATC ((((((....)))))) | 49.7 °C | -35.5 kcal/mol |
| GCGCGGCGAAAGCCCTGC ((..(((....)))..)) | 50.1 °C | -13.5 kcal/mol |
| CGCACGGAAACGTCTGCG ((((((....)))..))) | 42.6 °C | -23.8 kcal/mol |
